Data from ChEMBL document CHEMBL4689842, “EUbOPEN Chemogenomics Library wave 1” (2021).
“And” between values parts separate entries of the source, which are not always exact repeats. Identical values can stand only once.

System: HEK-293T
Assay: Multiplex assay against HEK293T;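 on Population Tubulin-Different-Phenotype (%): share of the cells with healthy nuclei that show this phenotype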
Type: toxicity, cell-based
Settings: human
Method in brief: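 Values for tubulin, mitochondrial-mass and membrane-permeability phenotypes are per cents of cells with healthy nuclei. These cells were identified by CellPathfinder machine-learning gating of live cells that had been stained at seeding with Hoechst33342, BioTracker Green Microtubule Cytoskeleton Dye, MitoTracker Red and Annexin V Alexa Fluor 680 and imaged on a CQ1 microscope at 37°C and 5% CO2 after compound addition. The gating first set Hoechst high-intensity objects apart from normal cells, then split normal cells into healthy, pyknosed or fragmented nuclei, and pyknosed cells into mitotic or apoptotic.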

[1] = 12 h, 10 µM, compound concentration 10 uM, replicate 1
[2] = 12 h, 10 µM, compound concentration 10 uM, replicate 2
[3] = 24 h, 10 µM, compound concentration 10 uM, replicate 1
[4] = 24 h, 10 µM, compound concentration 10 uM, replicate 2
[5] = 12 h, 1 µM, compound concentration 1 uM, replicate 1
[6] = 12 h, 1 µM, compound concentration 1 uM, replicate 2
[7] = 24 h, 1 µM, compound concentration 1 uM, replicate 1
[8] = 24 h, 1 µM, compound concentration 1 uM, replicate 2
[9] = 48 h, 10 µM, compound concentration 10 uM, replicate 1
[10] = 48 h, 10 µM, compound concentration 10 uM, replicate 2

## Cn1nc(C(=O)NCc2ccc(C(=O)O)cc2)cc1-c1ccc2[nH]ccc2c1 [BI 4395]
[1]
  Population Apoptotic (%): 20% and 23%
  Population Fragmented Nuclei (%): 9% and 10%
  Population Healthy Nuclei (%): 78% and 75%
  Population Hoechst High Intensity Objects (%): 9% and 8%
  Population Membrane Permeable-Phenotype (%): 4% and 2%
  Population Mitochondria Different-Phenotype (%): 2% and 7%
  Population Mitotic Cells (%): 79% and 76%
  Population Normal (%): 90% and 91%
  Population Pyknosed Nuclei (%): 12% and 14%
  Population Tubulin-Different-Phenotype (%): 2% and 3%
  Total Cell Count: 895 and 750
[2]
  Population Apoptotic (%): 5% and 6%
  Population Healthy Nuclei (%): 84%
  Population Hoechst High Intensity Objects (%): 1%
  Population Membrane Permeable-Phenotype (%): 1%
  Population Mitochondria Different-Phenotype (%): 4%
  Population Mitotic Cells (%): 94% and 93%
  Population Normal (%): 98%
  Population Pyknosed Nuclei (%): 5% and 4%
  Population Tubulin-Different-Phenotype (%): 4%
  Total Cell Count: 1558 and 1918
[3]
  Population Apoptotic (%): 15% and 13%
  Population Fragmented Nuclei (%): 11% and 14%
  Population Healthy Nuclei (%): 81% and 80%
  Population Hoechst High Intensity Objects (%): 6% and 4%
  Population Membrane Permeable-Phenotype (%): 9% and 6%
  Population Mitochondria Different-Phenotype (%): 2% and 4%
  Population Mitotic Cells (%): 84% and 86%
  Population Normal (%): 93% and 95%
  Population Pyknosed Nuclei (%): 6% and 5%
  Population Tubulin-Different-Phenotype (%): 3% and 5%
  Total Cell Count: 1152 and 1021
[4]
  Population Fragmented Nuclei (%): 26% and 29%
  Population Healthy Nuclei (%): 71% and 68%
  Population Hoechst High Intensity Objects (%): 2% and 3%
  Population Membrane Permeable-Phenotype (%): 4%
  Population Mitochondria Different-Phenotype (%): 1%
  Population Mitotic Cells (%): 98% and 91%
  Population Normal (%): 97% and 96%
  Population Pyknosed Nuclei (%): 2% and 1%
  Total Cell Count: 2665 and 3275

## COCC(=O)NC/C=C/c1ccc2ncnc(Nc3ccc(Oc4ccc(C)nc4)c(C)c3)c2c1 [CP-724714]
[5]
  Population Apoptotic (%): 22% and 23%
  Population Fragmented Nuclei (%): 14% and 11%
  Population Healthy Nuclei (%): 39% and 69%
  Population Hoechst High Intensity Objects (%): 16% and 10%
  Population Mitotic Cells (%): 77% and 76%
  Population Normal (%): 83% and 89%
  Population Pyknosed Nuclei (%): 46% and 18%
  Total Cell Count: 617 and 674
[6]
  Population Apoptotic (%): 16% and 8%
  Population Healthy Nuclei (%): 70% and 89%
  Population Hoechst High Intensity Objects (%): 3% and 2%
  Population Mitotic Cells (%): 83% and 91%
  Population Normal (%): 96% and 97%
  Total Cell Count: 843 and 1632
[1]
  Population Apoptotic (%): 66%
  Population Fragmented Nuclei (%): 19%
  Population Healthy Nuclei (%): 18%
  Population Hoechst High Intensity Objects (%): 19%
  Population Membrane Permeable-Phenotype (%): 2%
  Population Mitochondria Different-Phenotype (%): 100%
  Population Mitotic Cells (%): 33%
  Population Normal (%): 80%
  Population Pyknosed Nuclei (%): 62%
  Population Tubulin-Different-Phenotype (%): 100%
  Total Cell Count: 329
[2]
  Population Apoptotic (%): 48%
  Population Fragmented Nuclei (%): 12%
  Population Healthy Nuclei (%): 12%
  Population Hoechst High Intensity Objects (%): 6%
  Population Membrane Permeable-Phenotype (%): 11%
  Population Mitochondria Different-Phenotype (%): 96%
  Population Mitotic Cells (%): 51%
  Population Normal (%): 93%
  Population Pyknosed Nuclei (%): 75%
  Population Tubulin-Different-Phenotype (%): 92%
  Total Cell Count: 230
[7]
  Population Apoptotic (%): 31% and 18%
  Population Fragmented Nuclei (%): 13% and 9%
  Population Healthy Nuclei (%): 54% and 81%
  Population Hoechst High Intensity Objects (%): 12% and 6%
  Population Membrane Permeable-Phenotype (%): 19%
  Population Mitotic Cells (%): 68% and 81%
  Population Normal (%): 87% and 93%
  Total Cell Count: 614 and 832
[8]
  Population Apoptotic (%): 14% and 5%
  Population Healthy Nuclei (%): 65% and 76%
  Population Hoechst High Intensity Objects (%): 4% and 2%
  Population Membrane Permeable-Phenotype (%): 10% and 9%
  Population Mitotic Cells (%): 85% and 94%
  Population Normal (%): 95% and 97%
  Total Cell Count: 1006 and 2815
[3]
  Population Apoptotic (%): 71%
  Population Fragmented Nuclei (%): 23%
  Population Healthy Nuclei (%): 17%
  Population Hoechst High Intensity Objects (%): 19%
  Population Membrane Permeable-Phenotype (%): 0%
  Population Mitochondria Different-Phenotype (%): 97%
  Population Mitotic Cells (%): 28%
  Population Normal (%): 80%
  Population Pyknosed Nuclei (%): 58%
  Total Cell Count: 336
[4]
  Population Apoptotic (%): 70%
  Population Fragmented Nuclei (%): 7%
  Population Healthy Nuclei (%): 28%
  Population Hoechst High Intensity Objects (%): 6%
  Population Membrane Permeable-Phenotype (%): 6%
  Population Mitochondria Different-Phenotype (%): 98%
  Population Mitotic Cells (%): 29%
  Population Normal (%): 93%
  Population Pyknosed Nuclei (%): 63%
  Population Tubulin-Different-Phenotype (%): 95%
  Total Cell Count: 245
[9]
  Population Apoptotic (%): 62%
  Population Fragmented Nuclei (%): 26%
  Population Healthy Nuclei (%): 10%
  Population Hoechst High Intensity Objects (%): 22%
  Population Membrane Permeable-Phenotype (%): 7%
  Population Mitochondria Different-Phenotype (%): 82%
  Population Mitotic Cells (%): 37%
  Population Normal (%): 77%
  Population Pyknosed Nuclei (%): 62%
  Population Tubulin-Different-Phenotype (%): 92%
  Total Cell Count: 347
[10]
  Population Apoptotic (%): 66%
  Population Fragmented Nuclei (%): 8%
  Population Healthy Nuclei (%): 51%
  Population Hoechst High Intensity Objects (%): 5%
  Population Mitochondria Different-Phenotype (%): 90%
  Population Mitotic Cells (%): 33%
  Population Normal (%): 94%
  Population Pyknosed Nuclei (%): 39%
  Population Tubulin-Different-Phenotype (%): 96%
  Total Cell Count: 291
